The target of the first series is T1, Gonadotropin-releasing hormone receptor (Homo sapiens, UniProt P30968).
T1 sequence (P30968 whole entry): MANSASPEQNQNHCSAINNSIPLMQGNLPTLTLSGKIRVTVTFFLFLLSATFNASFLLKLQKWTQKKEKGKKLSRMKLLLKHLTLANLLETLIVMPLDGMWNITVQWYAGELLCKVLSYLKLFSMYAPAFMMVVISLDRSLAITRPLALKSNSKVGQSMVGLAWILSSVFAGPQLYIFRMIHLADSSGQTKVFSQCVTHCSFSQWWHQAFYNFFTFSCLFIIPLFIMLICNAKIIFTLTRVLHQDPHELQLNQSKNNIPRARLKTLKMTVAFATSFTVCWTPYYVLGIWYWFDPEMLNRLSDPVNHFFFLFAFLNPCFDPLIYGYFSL
In words: In vitro ability to inhibit des-Gly[125I-Tyr, DLeu, NMeLeu,Pro-NEt]-GnRH radioligand binding to the cloned human GnRH receptor stably expressed in HEK293 cells. It is filed as cell-based.
Details: not given
The gist of the method:
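A standard antagonist on each plate controlled for plate-to-plate variation. Key compounds were run in three to eight independent experiments.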
In general, Ki refers to the equilibrium dissociation constant of an inhibitor or competing ligand from its target. Lower therefore signals higher affinity. Take `COc1cccc(-n2c(=O)n(Cc3ccccc3F)c(=O)n(C[C@H](N)c3ccccc3)c2=O)c1F`: the affinity corresponds to a Ki of 11 nM.
Molecule `COc1cccc(-n2c(=O)n(CCC(N)c3cccc(F)c3)c(=O)n(Cc3c(F)cccc3F)c2=O)c1` (centres undefined) yielded a Ki of 66 nM.
On the same count and under the same terms, then `COc1cccc(-n2c(=O)n(Cc3c(F)cccc3C(F)(F)F)c(=O)n(C[C@H](N)c3ccccc3)c2=O)c1F`, with 3 nM; and `COc1cccc(-n2c(=O)n(Cc3c(F)cccc3F)c(=O)n(CC(N)c3ccccc3F)c2=O)c1` (centres undefined), with 120 nM.
As to `COc1cccc(-n2c(=O)n(CCC(N)c3ccc(F)cc3)c(=O)n(Cc3c(F)cccc3F)c2=O)c1` (centres undefined), affinity was put at a Ki of 83 nM.
On the same count and under the same terms, then `COc1ccccc1Cn1c(=O)n(C[C@H](N)c2ccccc2)c(=O)n(-c2cccc(OC)c2F)c1=O`, with 120 nM; and `COc1cccc(-n2c(=O)n(Cc3ccccc3C)c(=O)n(C[C@H](N)c3ccccc3)c2=O)c1F`, with 29 nM.
On the same count and under the same terms, under `COc1cccc(-n2c(=O)n(Cc3c(F)cccc3F)c(=O)n(CC(N)c3ccccc3F)c2=O)c1F` (centres undefined) stands 20 nM; under `COc1cccc(-n2c(=O)n(CCC(N)c3ccccc3C)c(=O)n(Cc3c(F)cccc3F)c2=O)c1` (centres undefined), 75 nM.
As for `COc1cccc(-n2c(=O)n(Cc3cccnc3Cl)c(=O)n(C[C@H](N)c3ccccc3)c2=O)c1F`, the inhibitory constant (Ki) turned out to be 66 nM.
Same read-out and setting: then `COc1cccc(-n2c(=O)n(Cc3c(F)cccc3F)c(=O)n(CC(CN)c3ccccc3)c2=O)c1` (centres undefined), with 28 nM; and `COc1cccc(-n2c(=O)n(Cc3ccccc3Cl)c(=O)n(C[C@H](N)c3ccccc3)c2=O)c1F`, with 20 nM; and `COc1cccc(-n2c(=O)n(CCC(N)c3cccs3)c(=O)n(Cc3c(F)cccc3F)c2=O)c1` (centres undefined), with 27 nM.
On the same count and under the same terms, then `COc1cccc(-n2c(=O)n(Cc3c(F)cccc3F)c(=O)n(CC(N)CC(C)C)c2=O)c1F` (centres undefined), with 620 nM; and `COc1cccc(-n2c(=O)n(Cc3c(F)cccc3Cl)c(=O)n(C[C@H](N)c3ccccc3)c2=O)c1F`, with 5 nM; and `COc1cccc(-n2c(=O)n(CCC(N)c3ccccc3F)c(=O)n(Cc3c(F)cccc3F)c2=O)c1` (centres undefined), with 800 nM.
`COc1cccc(-n2c(=O)n(CC[C@H](N)c3ccccc3)c(=O)n(Cc3c(F)cccc3F)c2=O)c1F`: the Ki is 24 nM.
Still for that read-out and setting: then `COc1cccc(-n2c(=O)n(CCC(N)c3ccccc3)c(=O)n(Cc3c(F)cccc3F)c2=O)c1` (centres undefined), with 70 nM; and `COc1cccc(-n2c(=O)n(CCC(N)c3cccnc3)c(=O)n(Cc3c(F)cccc3F)c2=O)c1` (centres undefined), with 580 nM; and `COc1cccc(-n2c(=O)n(CC3CCCCC3)c(=O)n(C[C@H](N)c3ccccc3)c2=O)c1F`, with over 10000 nM.
Same read-out and setting: then `COc1cccc(-n2c(=O)n(C[C@H](N)c3ccccc3)c(=O)n(C(C)c3c(F)cccc3F)c2=O)c1F` (some centres undefined), with 630 nM.
`COc1cccc(-n2c(=O)n(Cc3c(F)cccc3F)c(=O)n(C[C@H](N)c3ccccc3)c2=O)c1F` showed an inhibitory constant (Ki) of 9 nM.
Regarding `COc1cccc(-n2c(=O)n(Cc3c(Cl)cccc3C#N)c(=O)n(C[C@H](N)c3ccccc3)c2=O)c1F`, the Ki amounted to 73 nM.
Molecule `COc1cccc(-n2c(=O)n(CCC(N)c3ccccc3Cl)c(=O)n(Cc3c(F)cccc3F)c2=O)c1` (centres undefined) displayed a Ki of 180 nM.
`COc1cccc(-n2c(=O)n(Cc3c(Cl)cccc3Cl)c(=O)n(C[C@H](N)c3ccccc3)c2=O)c1F` yielded a Ki of 36 nM.
The same measure, in the same setting: then `COc1cccc(-n2c(=O)n(CC[C@H](N)CC(C)C)c(=O)n(Cc3c(F)cccc3F)c2=O)c1F`, with 1500 nM.

System in a further series: not listed separately
In words: Intrinsic clearance in human liver microsomes(HLM) for metabolic stability. It is filed as ADME, Microsome. The settings on record: read-out: CI. A general note: Liver microsomes are a subcellular fraction often used to study metabolism.
`COc1cccc(-n2c(=O)n(Cc3ccccc3C#N)c(=O)n(C[C@H](N)c3ccccc3)c2=O)c1F`: the CLint scaled is 249 mL/min/kg.
On the same count and under the same terms, under `COc1cccc(-n2c(=O)n(Cc3c(F)cccc3Br)c(=O)n(C[C@H](N)c3ccccc3)c2=O)c1F` stands 158 mL/min/kg; under `COc1cccc(-n2c(=O)n(Cc3ccccc3OC(F)(F)F)c(=O)n(C[C@H](N)c3ccccc3)c2=O)c1F`, 146 mL/min/kg.

The record behind these values is ChEMBL document CHEMBL1142770, “Structure-activity relationships of 1,3,5-triazine-2,4,6-triones as human gonadotropin-releasing hormone receptor antagonists” (Bioorg Med Chem Lett, 2005).
